Data on one compound can be found in ChEMBL document CHEMBL4270548, “Discovery of a potent glucokinase activator with a favorable liver and pancreas distribution pattern for the treatment of type 2 diabetes mellitus” (Eur J Med Chem, 2018).

Data set [1] has as its system Mus musculus. In words: Antidiabetic activity in po dosed C57BL/6J mouse assessed as reduction in blood glucose level administered for 15 to 30 mins prior to glucose challenge measured up to 120 mins post dose by OGTT. It is filed as functional, organism-based. Put shortly:
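Fasted male C57BL/6J or ob/ob mice (8 weeks, n = 8/group) dosed orally in 0.5% methylcellulose 15 or 30 min before a 2 g/kg oral glucose load. Tail vein glucose measured by glucometer at −15 or −30, 0, 20, 40, 60, 90 and 120 min. Incremental glucose AUC0-120 min compared with vehicle. Mean ± SEM, Dunnett's test.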

The nature of data set [2]: Ratio of AUC (0 to 1.5 hrs) in C57BL/6J mouse liver to pancreas at 10 mg/kg, po administered as single dose by LC/MS/MS analysis. It is filed as ADME, organism-based. The settings on record: in vivo.
Data set [3] in a line: Ratio of AUC (0 to 1.5 hrs) in C57BL/6J mouse pancreas to plasma at 10 mg/kg, po administered as single dose by LC/MS/MS analysis. It is filed as ADME, organism-based. The settings on record: pancreas and plasma, read-out: Ratio AUC.
A short description of data set [4]: AUC (0 to 1.5 hrs) in C57BL/6J mouse plasma at 10 mg/kg, po administered as single dose by LC/MS/MS analysis. It is filed as ADME, organism-based. On the set-up: time < 1.5 hr, dose 10 mg/kg, route oral.
A short description of data set [5]: Ratio of AUC (0 to 1.5 hrs) in C57BL/6J mouse liver to plasma at 10 mg/kg, po administered as single dose by LC/MS/MS analysis. The settings on record: liver and plasma, read-out: Ratio AUC. It is filed as ADME, organism-based.
The nature of data set [6]: Ratio of AUC (0 to 1.5 hrs) in C57BL/6J mouse liver to pancreas at 30 mg/kg, po administered as single dose by LC/MS/MS analysis. It is filed as ADME, organism-based. The settings on record: in vivo.
Data set [7] is described as follows: AUC (0 to 1.5 hrs) in C57BL/6J mouse pancreas at 30 mg/kg, po administered as single dose by LC/MS/MS analysis. It is filed as ADME, organism-based. Set-up: time < 1.5 hr, dose 30 mg/kg, route oral. The settings on record: in vivo.
A short description of data set [8]: Ratio of AUC (0 to 1.5 hrs) in C57BL/6J mouse pancreas to plasma at 5 mg/kg, po administered as single dose by LC/MS/MS analysis. The settings on record: pancreas and plasma, read-out: Ratio AUC. It is filed as ADME, organism-based.
The nature of data set [9]: AUC (0 to 1.5 hrs) in C57BL/6J mouse liver at 10 mg/kg, po administered as single dose by LC/MS/MS analysis. It is filed as ADME, organism-based. On the set-up: time < 1.5 hr, dose 10 mg/kg, route oral. The settings on record: in vivo.
Data set [10] is described as follows: Ratio of AUC (0 to 1.5 hrs) in C57BL/6J mouse liver to pancreas at 5 mg/kg, po administered as single dose by LC/MS/MS analysis. It is filed as ADME, organism-based. The settings on record: in vivo.
Data set [11] relates to Mus musculus. In words: Toxicity in C57BL/6J mouse assessed as hypoglycemia at 30 mg/kg, po measured up to 300 mins by glucometric method. It is filed as organism-based. The settings on record: in vivo, 5 h.
A short description of data set [12]: AUC (0 to 1.5 hrs) in C57BL/6J mouse pancreas at 10 mg/kg, po administered as single dose by LC/MS/MS analysis. It is filed as ADME, organism-based. Set-up: dose 10 mg/kg, time < 1.5 hr, route oral. The settings on record: in vivo.
Data set [13] is described as follows: AUC (0 to 1.5 hrs) in C57BL/6J mouse plasma at 30 mg/kg, po administered as single dose by LC/MS/MS analysis. It is filed as ADME, organism-based. Set-up: dose 30 mg/kg, time < 1.5 hr, route oral.
Data set [14] in a line: AUC (0 to 1.5 hrs) in C57BL/6J mouse liver at 5 mg/kg, po administered as single dose by LC/MS/MS analysis. On the set-up: dose 5 mg/kg, time < 1.5 hr, route oral. The settings on record: in vivo. It is filed as ADME, organism-based.
A short description of data set [15]: AUC (0 to 1.5 hrs) in C57BL/6J mouse liver at 30 mg/kg, po administered as single dose by LC/MS/MS analysis. It is filed as ADME, organism-based. Set-up: dose 30 mg/kg, time < 1.5 hr, route oral. The settings on record: in vivo.
The nature of data set [16]: Ratio of AUC (0 to 1.5 hrs) in C57BL/6J mouse liver to plasma in C57BL/6J mouse at 5 mg/kg, po administered as single dose by LC/MS/MS analysis. It is filed as ADME, organism-based. The settings on record: liver and plasma, read-out: Ratio AUC.
A short description of data set [17]: Ratio of AUC (0 to 1.5 hrs) in C57BL/6J mouse pancreas to plasma at 30 mg/kg, po administered as single dose by LC/MS/MS analysis. It is filed as ADME, organism-based. The settings on record: pancreas and plasma, read-out: Ratio AUC.
Data set [18] in a line: AUC (0 to 1.5 hrs) in C57BL/6J mouse pancreas at 5 mg/kg, po administered as single dose by LC/MS/MS analysis. It is filed as ADME, organism-based. On the set-up: dose 5 mg/kg, time < 1.5 hr, route oral. The settings on record: in vivo.
A short description of data set [19]: Ratio of AUC (0 to 1.5 hrs) in C57BL/6J mouse liver to plasma at 30 mg/kg, po administered as single dose by LC/MS/MS analysis. It is filed as ADME, organism-based. The settings on record: liver and plasma, read-out: Ratio AUC.
In data set [20] the test system is Mus musculus. As to the kind of experiment: Antidiabetic activity in C57BL/6J mouse assessed as increase in insulin secretion at 30 mg/kg, po measured up to 60 mins by ELISA. It is filed as functional, organism-based. An outline of the steps:
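Male C57BL/6J mice (8 weeks) fasted 2 h, then dosed orally at time 0 (n = 8/group). Tail vein insulin measured at 0, 30 and 60 min by ultra-sensitive mouse insulin ELISA. Mean ± SEM, Dunnett's test.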
(In general: An ELISA detects its analyte on a solid surface through an enzyme-linked reagent.)

Data set [21] can be described thus: AUC (0 to 1.5 hrs) in C57BL/6J mouse plasma at 5 mg/kg, po administered as single dose by LC/MS/MS analysis. It is filed as ADME, organism-based. On the set-up: time < 1.5 hr, dose 5 mg/kg, route oral.

Activity calls are given as the source filed them. The calls are words filed in the database; no cut-off is given here.

As a reminder, the AUC(0-t) is the area under the concentration-time curve up to a stated or last time point. Read a high AUC(0-t) as more exposure. Turning to `CS(=O)(=O)c1ccc([C@@H](C[C@H]2CCC(=O)C2)C(=O)Nc2cnccn2)cc1Cl` [PIRAGLIATIN], the results for the Activity entry in the data set with Mus musculus [1] and in the data set with Mus musculus [11] were “Dose-dependent effect” and “Toxic”, respectively. The entries for the “Ratio AUC” value in [2], in data set [6] and in data set [10] were 3.2, 3.1 and 2.9, respectively. Also, the Kp in data set [3] was found to be 1.8; in [5] it was 5.6; in data set [8], 1.4; in data set [16], 4.2; in data set [17], 2.2; in [19] it was 6.8. For the same compound, the results for the exposure AUC(0-t) at 1.5 h in data set [4], in [13] and in data set [21] were 574 ng·h/mL, 2330 ng·h/mL and 351 ng·h/mL, respectively. In addition, the AUC in data set [7] came to 5030 ng·h/g; in data set [9], 3230 ng·h/g; in data set [12], 1020 ng·h/g; in [14], 1470 ng·h/g; in [15] it was 15700 ng·h/g; in data set [18], 505 ng·h/g. Further, the result in the data set with Mus musculus [20] was Active.
